According to ChEMBL document CHEMBL1914305, “Synthesis and structure-activity evaluation of isatin-β-thiosemicarbazones with improved selective activity toward multidrug-resistant cells expressing P-glycoprotein” (J Med Chem, 2011):

Assays:
[1] = Cytotoxicity against human KB-3-1 cells after 72 hrs by MTT assay; type: functional, cell-based; conditions: KB 3-1, 72 h
In short: (§1)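 Grown in DMEM with 10% FBS. MTT assay: 4000 cells/well, 24 h settling, serial dilutions of drug, 72 h at 37 °C in 5% CO2. MTT in IMDM 4 h, then acidified ethanol 15 min, A570 with 690 nm background. Three experiments in triplicate. KB-V1-R comes from KB-V1 grown long-term drug-free.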

[2] = Cytotoxicity against vinblastine-selected human KBV1 cells after 72 hrs by MTT assay; type: functional, cell-based; conditions: KB-V1, 72 h
In short: as §1, with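 “background. IC50 is the concentration reducing absorbance to 50% of untreated control.” for “background.”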

[3] = Selectivity ratio of IC50 for human KB-3-1 cells to IC50 for human KBV1 cells selected at 1 ug/mL vinblastine; type: functional
In short: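 Selectivity ratio: IC50 in the parental or empty-vector cells divided by IC50 in the P-gp-expressing cells (KB-V1, or ABCB1-transfected LLC-PK1). MTT assay: 4000 cells/well established for 24 h, then 72 h exposure to serially diluted drug at 37 °C, 5% CO2. MTT for 4 h, acidified ethanol lysis, A570 corrected at A690. IC50 is the concentration giving 50% of untreated absorbance, from at least three experiments.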

| Compound | IC50 [1] | IC50 [2] | Ratio IC50 [3] |
| --- | --- | --- | --- |
| CC(C)c1ccc(NC(=S)N/N=C2\C(=O)Nc3ccccc32)cc1 | 9.11 µM | 1.09 µM | 8.4 |
| O=C1Nc2ccccc2/C1=N/NC(=S)NC12CC3CC(CC(C3)C1)C2 | 3.16 µM | 1.02 µM | 3.1 |
| O=C1Nc2ccccc2/C1=N/NC(=S)Nc1cccc(Cl)c1 | 1.87 µM | 0.64 µM | 2.9 |
| O=C1Nc2ccccc2/C1=N/NC(=S)NC1CCCCC1 | 9.14 µM | 4.38 µM | 2.1 |
| Cc1ccc(NC(=S)N/N=C2\C(=O)Nc3ccccc32)cc1 | 24 µM | 2.6 µM | 9.2 |
| CCCCNC(=S)N/N=C1\C(=O)Nc2ccccc21 | 10.9 µM | 5.69 µM | 1.9 |
| O=C1Nc2ccccc2/C1=N/NC(=S)Nc1ccc(C(=O)O)cc1 | > 50 µM | > 50 µM | – |
| O=C1Nc2ccccc2/C1=N/NC(=S)Nc1ccc(O)cc1 | 35.8 µM | 21.6 µM | 1.7 |
| O=C1Nc2ccccc2/C1=N/NC(=S)Nc1c(F)cc(F)cc1F | 38.4 µM | 7.28 µM | 5.3 |
| CC(C)NC(=S)N/N=C1\C(=O)Nc2ccccc21 | 39.3 µM | 10.2 µM | 3.8 |
| O=C1Nc2ccccc2/C1=N/NC(=S)Nc1ccccc1Cl | 2.22 µM | 1.17 µM | 1.9 |
| COc1cc(NC(=S)N/N=C2\C(=O)Nc3ccccc32)cc(OC)c1OC | 11.1 µM | 3.49 µM | 3.2 |
| O=C1Nc2ccccc2/C1=N/NC(=S)Nc1cccc2ccccc12 | 5.12 µM | 2.21 µM | 2.3 |
| O=C1Nc2ccccc2/C1=N/NC(=S)Nc1ccc(C(F)(F)F)cc1 | 8.59 µM | 2.1 µM | 4.1 |
| COc1ccccc1NC(=S)N/N=C1\C(=O)Nc2ccccc21 | 4.96 µM | 2.69 µM | 1.8 |
| O=C1Nc2ccccc2/C1=N/NC(=S)Nc1ccc(Cl)cc1 | 13.4 µM | 4.99 µM | 2.7 |
